Nonsense suppression data for 27 variants are collected here from the RNAGym collection of RNA variant scans (doi:10.1101/gad.245936.114).

Fewer inactive variants are shown than the library holds.

B1: tRNA (parent)
chain: CUCUCGGUAGCCAAGUUGGUUUAAGGCGCAAGACUUUAAUUUAUCACUACGAAAUCUUGAGAUCGGGCGUUCGACUCGCCCCCGGGAGAUUUUUUCCUCGAGCAA

The variants in this series derive from B1. Description: nonsense suppression (GFP-seq) (ratio to wild type); higher = more function; SUP4oc tRNA, yeast GFP reporter sort-seq. In outline: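 Yeast were grown in raffinose/galactose medium with 80 mg/L adenine, each strain bearing a genome-integrated ochre-suppressor tRNA variant from a ~3% random-mutation library, a galactose-driven GFP ochre reporter, and RFP. After sorting into GFP/RFP bins, every bin was sequenced on an Illumina platform at phred ≥30. The GFPSEQ value, a measure of nonsense suppression, is the weighted bin median GFP/RFP relative to the unmutated parent tRNA, using each variant's estimated cell share per bin as the weight. Only variants with ≥100 reads and ≥30 cells were included.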
Regarding CUCUCGGUAGCCAAGUUGGUAUAAGGCGCAAGACUUUAAUUUAUCACUACGAAAUCUUGGGAUCGGGCGUUCGACUCGCCCCCGGGAGAUUUUUUCCUCGAGCAA [U21A A60G], the nonsense suppression stood at 0.302.
The result for CUCUCGGUAGCCAAGUUGGUAUAAGGCCCAAGACUUUAAUUUAUCACUACGAAAUCUUGAGAUCGGGCGUUCGACUCGCCCCCGGGAGAUUUUUUCCUCGAGCAA [U21A G28C] reads 0.495; that for CUCUCGGUAGCCAAGUUGGUAUAAGGCGCAAGACUUUAAUUUAUCACUACGAAAUCUUGAGAUCGGGCGUUCGACCCGCCCCCGGGAGAUUUUUUCCUCGAGCAA [U21A U76C], 1.18.
For the variant CUCUCGGUAGCCAAGUUGGUCUAAGGCGCGAGACUUUAAUUUAUCACUACGAAAUCUUGAGAUCGGGCGUUCGACUCGCCCCCGGGAGAUUUUUUCCUCGAGCAA [U21C A30G], the nonsense suppression came to 0.967.
The result for CUCUCGGUAGCCAAGUUGGUCUCAGGCGCAAGACUUUAAUUUAUCACUACGAAAUCUUGAGAUCGGGCGUGCGACUCACCCCCGGGAGAUUUUUUCCUCGAGCAA [U21C A23C U71G G78A] reads no more than 0.026; that for CUCUCGGUAGCCAAGUUGGUAUAAGGCGCAAGACUUUAAUUUAUCACUACGAAAUCUUGAGAUCGGGCGUUCGACUCGCCCCCGGGGGAUUUUUUCCUCGAGCAA [U21A A87G], 0.493.
The figure for CUCUCGGUAGCCAAGUUGGUCUAAAACGCAAGACUUUAAUUUAUCACUACGAAAUCUUGAGAUCGGGCGUUCGACUCGCCCCCGGGAGAUUUUUUCCUCGAGCAA [U21C G25A G26A] is no more than 0.026; for CUCUCGGUAGCCAAGUUGGUAGAAGGCGCAAGACUUUAAUUUAUCACUACGAAAUCUUGAGAUCGGGCGUUCGACAAGCCCCCGGGAAAUUUUUUCCUCGAGCAA [U21A U22G U76A C77A G88A] it is no more than 0.026.
As to CUCUCGGUAGCCAAGUUGGUAUAAGGCGCGAGACUUUAAUUUAUCACUACGAAAUCUUGAGAUCGGGCGUUCGACUCGCCCCCGGGAGAUUUUUUCCUCGAGCAA [U21A A30G], the nonsense suppression is 0.42.
Consider CUCUCGGUAGCCAAGUUGGUAUAAGGCGCAAGACUUUAAUUUAUCACUACGAAAUCUUGAGAUCCGGCGUACGACUCUCCCCCGGGAGAUUUUUUCCUCGAGCAA [U21A G65C U71A G78U], for which the nonsense suppression is no more than 0.026.
For CUCUCGGUAGCCAAGUUGGUAUAAGGCGCAAGAGUUUAAUUUAUCACUACGAAAUCUUGAGAUCGGGCGUUCGACUCGCCCUCGGGAGUUUUUUUCCUCGAGCAA [U21A C34G C82U A89U], the nonsense suppression was no more than 0.026.
The result for CUCUCGGUAGCCAAGUUGGUCUAAGGCGCAAGACUUUAAUUUAUCACUACGAAAUGUUGAGAUCGGGCGCUCGAGUCGCCCCCGGGAGAUUUUUUCCUCGAGCAA [U21C C56G U70C C75G] reads no more than 0.026.
Turning to CUCUCGGUAGCCAAGUUGGUAAAAGGCCCAAGACUUUAAUUUAUCACUACGAAAACUUGAGAUCGGGCAUUCGACUCGCCCCCGGGAGAUUUUUUCCUCGAGCAA [U21A U22A G28C U55A G69A], the nonsense suppression is no more than 0.026.
On to CUCUCGGUAGCCAAGUUGGUAUAUGGCGCAAGACUUUAAUUUAUCACUACGAAAUCUUGAGAUCGGGCGUUCGACUCGCCCCCGGGAGAUUUUUUCCUCGAGCAA [U21A A24U], for which the nonsense suppression stood at 0.184.
Regarding CUCUCGGUAGCCAAGUUGGUAUACGGCGCAAGACUUUAAUUUAUCACUACGAAAUCUUGAGAUCGGGCGUUCGACUCGCCCCCGGGAGAUUUUUUCCUCGAGCAA [U21A A24C], the nonsense suppression amounted to 0.753.
The figure for CUCUCGGUAGCCAAGUUGGUCUAAGGCGCAAGACUUUAAUUUAUCACUACGAAAUCUUGAGAUCGGGCGUUCGACUCGCCUCCGGGAGAUUUUUUCCUCGAGCAA [U21C C81U] is 1.14; for CUCUCGGUAGCCAAGUUGGUCUAAGGCUCAUGGCUUUAAUUUAUCACUACGAAAUCUUGAGAUCGGGCGUUCGACUCUACCCCGGGAGAUUUUUUCCUCGAGCAA [U21C G28U A31U A33G G78U C79A] it is no more than 0.026; for CUCUCGGUAGCCAAGUUGGUCUAAGGCGCAAGACUUUAAUUUAUCACUACGAAAUCUUGAAAUCGGGCGUUCGACUCGCCCCCGGGAGAUUUUUUCCUCGAGCAA [U21C G61A] it is 0.881.
Consider CUCUCGGUAGCCAAGUUGGGUUAAGGCGCAAGACUUUAAUUUAUCACUACGAAACCUUGAGAUCGGGCGUUCGGCUCGCCCCCGGGAGAUUUUUUCCUCGAGCAA [U20G U55C A74G], for which the nonsense suppression was no more than 0.026.
The figure for CUCUCGGUAGCCAAGUUGGUAUAAGGCGCAAGACUUUAAUUUAUCACUACGAAUUCUUGAGAUCGGGCGUUCGACUCGCCCCCGGGAGAUUUUUUCCUCGAGCAA [U21A A54U] is 0.737; for CUCUCGGUAGCCAAGUUGGUAUAAGGCGCAAGACUUUAAUUUAUCACUACGAAAUCUUGAGAUCGUGCGUUCGACUCGCGCCCGGGAGAUUUUUUCCUCGAGCAA [U21A G66U C80G] it is 0.219; for CUCUCGGUAGCCAAGUUGGUAUAAGGCGCAAGACUUUAAUUUAUCACUACGAAAUCUUGAGAGCGGGCGUUCGACUCGCCCCCGGAAGAUUUUUUCCUCGAGCAA [U21A U63G G86A] it is no more than 0.026.
Consider CUCUCGGUAGCCAAGUUGGUCUAAGGCGCAAGACUUUAAUUUAUCACUACGAAAUCUUGUGAUCGGGUGUUCGACUCGCCCCCGGGAGAUUUUUUCCUCGAGCAA [U21C A60U C68U], for which the nonsense suppression was 1.05.
CUCUCGGUAGCCAAGUUGGUCUAAGGCGCAAUACUUUAAUUUAUCACUACGAAAUCUCGAGAUCGGGCGUUCGACUCGCCCCCGGGAGAUUUUUUCCUCGAGCAA [U21C G32U U58C]: the nonsense suppression is no more than 0.026.
CUCUCGGUAGCCAAGUUGGUCUAAGUCGCAAGACUUUAAUUUAUCACUACGAAAUCUUGAGAUCGGACGUUCGACUCGCGCCCGGGAGAUUUUUUCCUCGAGCAA [U21C G26U G67A C80G]: the nonsense suppression is no more than 0.026.
The figure for CUCUCGGUAGCCAAGUUGGUAUAAGGCGCAAGACUUUAAUUUAUCACUACGAAUUCUUGAGAUCGGGCGUUCGACCCGCCCCCGGGAGAUUUUUUCCUCGAGCAA [U21A A54U U76C] is 0.751; for CUCUCGGUAGCCAAGUUGGUAUAAGGCGCAAGACUUUAAUUUAUCACUACGAAAUCUUGAGAUCGGGCGUUCGACUCGCCCCCGAGAGAUUUUUUCCUCGAGCAA [U21A G85A] it is 1.06.
